# Screening results as filed in PubChem.
# Sampled rows, rich in hits. Any-hit rate of the full collection: about 4%.
# OX1R antag-1 = blocks the human orexin 1 receptor. O43613. CHO/OX1R cells, Fluo-8 calcium fluorescence, orexin A. inhibition, % at 5 µM. 330,000 compounds, 0.43% hits. AID 434989;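 active = inhibition above its plate's threshold, mean inhibition of all tested compounds on the plate plus 3 SD, cut at about 37% in these data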;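 also: 0% = orexin A challenge wells and 100% = SB-334867-A antagonist wells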
# NTR1 ag = NTR1 (human) agonism; activation, % at 20 µM; 330,000 compounds, 0.17% hits; NTR1-U2OS beta-arrestin-GFP spot imaging, agonist mode; P30989;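 active = activation at or above 40% of the spot to cytoplasm intensity ratio, with at least 20 cells analyzed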;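 also: 0% = DMSO without peptide and 100% = 100 nM NTR1 peptide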
# TAAR1 antagonist = human TAAR1 antagonism. 360,000 compounds, 1.5% hits. AID 624466. CHO RD-HGA16 TAAR1, Fluo-8 calcium fluorescence, antagonist. inhibition, % at 3 µM;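 active = inhibition above a per-plate cutoff, the mean inhibition of test compounds on that plate plus 3 SD, cut at about 49% in these data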;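 also: 0% = DMSO plus EC80 beta-PEA response and 100% = DMSO alone without agonist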
# Target sequence (Q96RJ0 whole entry, looked up): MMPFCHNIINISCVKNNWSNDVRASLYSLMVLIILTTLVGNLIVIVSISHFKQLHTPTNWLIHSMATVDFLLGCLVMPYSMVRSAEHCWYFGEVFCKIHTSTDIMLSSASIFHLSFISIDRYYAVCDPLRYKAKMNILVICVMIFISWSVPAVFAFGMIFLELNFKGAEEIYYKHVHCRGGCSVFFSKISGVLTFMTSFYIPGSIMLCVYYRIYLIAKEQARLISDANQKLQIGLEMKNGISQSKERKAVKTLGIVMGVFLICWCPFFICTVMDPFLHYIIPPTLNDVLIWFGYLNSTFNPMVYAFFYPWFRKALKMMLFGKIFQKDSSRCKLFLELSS
#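 System: CHO RD-HGA16 cells bearing hTAAR1. Reagent: EC80 β-phenethylamine stimulus. Schedule: seeding 17-24 h prior, 75-min 37 °C, 30-min RT dye loading. Signal: Fluo-8 intracellular calcium dye fluorescence, real-time kinetic reads. Read-out: % inhibition from peak post-agonist over basal fluorescence ratio. Benchmarks: vehicle wells and EC80 agonist wells. Replicates: n of 1.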
# TAAR1 ag = human TAAR1 agonism; Q96RJ0; CHO RD-HGA16 TAAR1, Fluo-8 calcium fluorescence; vehicle wells 0%, saturating PEA agonist 100%; activation, % at 3 µM; 360,000 compounds, 0.99% hits; AID 624467;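 active = activation above the mean activation of all test compounds in the run plus 3 SD, cut at about 38% in these data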
#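 System: CHO-derived RD-HGA16 cells with stable Gα16 and human TAAR1. Times: 17-24 h plating, Fluo-8 75 min 37 °C, 30 min RT. Measured by: calcium-sensitive Fluo-8 signal, excitation 470-495, emission 515-575 nm. Read-out basis: % activation relative to PEA EC100 response. Control set: DMSO and PEA EC100. Repeats: no replicates (n 1).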
# CHO parental Ca = signal in parental CHO cells, OX1R antagonist counter-screen; parental CHO-K1, ATP-induced calcium, Fluo-8 fluorescence; inhibition, % at 5.6 µM; 330,000 compounds, 0.63% hits; AID 463079;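 active = inhibition above that plate's mean sample inhibition plus 3 SD, cut at about 26% in these data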;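 also: 0% = ATP-challenged DMSO wells and 100% = DMSO wells without ATP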
#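 material = parental CHO cells | also added = ATP as calcium-mobilizing challenge | dosing = single point at 5.6 µM | detection = intracellular calcium via Fluo-8 no-wash fluorescent dye | read-out = % inhibition | benchmarks = low control ATP plus DMSO, high control DMSO only | repeats = one well per compound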
# OX1R antag-2 = antagonists of human orexin 1 receptor (OX1R). O43613. OX1R-expressing cells, FRET antagonist read-out. inhibition, % at 6.6 µM. 330,000 compounds, 1.8% hits. AID 485270; in the data active = inhibition mostly above about 38%, no sharp cut-off; inactive = mostly below about 40%;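 also: 0% = agonist challenge alone and 100% = reference antagonist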
# * = called active by the depositor; . = no result given.
SMILES,OX1R antag-1,NTR1 ag,TAAR1 antagonist,TAAR1 ag,CHO parental Ca,OX1R antag-2
CC(=O)Nc1ccc(N=Cc2c(O)c(C(=O)Nc3ccccc3)cc3ccccc23)cc1,10,2,22,31,31*,12
C=CCN(CC=C)S(=O)(=O)c1ccc(NC(=O)COc2ccccc2OC)cc1,6,0,36,8,38*,20
COCCn1c(-c2ccco2)csc1=Nc1cccnc1,-28,-1,.,.,-22,12
COCCN(CCOC)C(=O)COC(=O)c1cc([N+](=O)[O-])ccc1Cl,-4,2,-27,1,-11,48*
C=CCn1c(C)cc(C(=O)CSc2nc3ccccc3[nH]2)c1C,46*,4,60*,17,21,42*
CCCCCCNC(=O)C(C#N)c1nc2ccccc2nc1N1CCCC1 (stereo not given),-11,4,51*,4,22,24
CCN(CC(=O)Nc1c(F)cccc1F)C(=O)C1CC(=O)N(CCc2ccccc2)C1 (stereo not given),-14,0,-10,2,-18,14
COc1ccc(CCC(=O)N2CCN(S(=O)(=O)c3cccc(Cl)c3)CC2)cc1,-3,-1,-15,3,-8,1
c1csc(-c2nc3c4ccccc4c4ccccc4c3[nH]2)c1,-8,10,20,6,0,63*
Cc1ccc(NS(=O)(=O)c2ccc3c(c2)CC(=O)N3)cc1C,-7,0,-29,8,0,5
O=[N+]([O-])c1cc(C=Nc2ccc3ccccc3c2)ccc1Br,0,0,15,-1,-9,64*
COc1ccc(C(=O)O)cc1S(=O)(=O)NC(C)C12CC3CC(CC(C3)C1)C2 (stereo not given),45*,0,13,7,34*,2
O=c1c(NCCc2ccc(Cl)cc2)c(-c2ccccc2)c1=O,-9,-2,-21,42*,-4,2
Cc1ccc(C(=O)CSc2cc(C)nc(SCC(=O)c3ccccc3)n2)cc1,-11,3,54*,12,44*,29
Cc1ccc(C)c(NS(=O)(=O)c2ccc(OCC(=O)NCc3ccco3)cc2)c1,9,1,7,1,2,5
Cn1c2ccccc2c(=O)c2cc(C#CC3=CCCCC3)ccc21,0,7,21,3,-29,37*
CCN(C(=O)COC(=O)/C=C/c1cccc(Br)c1)C1CCS(=O)(=O)C1 (stereo not given),-13,-1,-31,1,-2,21
O=C(Cn1cc(COC(=O)c2c3ccccc3cc3ccccc23)nn1)c1ccc(O)cc1,.,.,4,3,.,.
Cc1ccc(C(=O)Nc2ccc(Cc3ccncc3)cc2)cc1[N+](=O)[O-],4,0,60*,15,19,29
O=C(COC(=O)c1ccccc1O)NC(=O)NCc1ccccc1,.,0,-7,5,.,.
CC(C)c1ccc(NC(=O)C2CCCN2S(=O)(=O)c2ccccc2F)cc1 (stereo not given),21,1,-10,4,-14,37*
CN(C)CCCNC(=S)NCC(c1ccc(Cl)cc1Cl)c1c[nH]c2ccccc12 (stereo not given),39*,12,40,13,43*,2
CCC(=O)Nc1ccc(N2CCN(C(=O)c3ccccc3C)CC2)cc1,-7,4,18,6,-1,0
O=C(COC(=O)c1ccc2ncsc2c1)Nc1ccc(OC(F)(F)F)cc1,37*,-2,-3,2,25,-5
CN(CC(=O)Nc1ccc(S(=O)(=O)N2CCOCC2)cc1)Cc1ccc(F)cc1,5,1,1,2,-2,-1
SMILES,OX1R antag-1,NTR1 ag,TAAR1 antagonist,TAAR1 ag,CHO parental Ca,OX1R antag-2
Cc1ccccc1C(=O)Oc1ccc(-c2csnn2)cc1,-3,3,22,1,5,20
Cc1ccccc1S(=O)(=O)Oc1ccccc1C(=O)Oc1ccccc1,27,0,21,10,39*,30
Cc1ccccc1N(CC(=O)NC1CCCCC1)C(=O)CNC(=O)c1cccs1,-30,-1,7,-2,-21,16
C=CCn1c(Cc2ccccc2)nc2c(cnn2-c2ccccc2)c1=O,6,12,23,1,39*,13
COc1ccccc1N(C)S(=O)(=O)c1ccc(C)c(C(=O)NC(C)c2ccccn2)c1 (stereo not given),-28,-3,-2,2,-22,23
Cc1ccc(SCCNC(=O)c2ccc(C)c(S(=O)(=O)Nc3cccc(C)c3)c2)cc1,30,6,38,10,-7,38*
Cc1cccc(NS(=O)(=O)c2nnc(NC(=O)c3cccc(C)c3)s2)c1,17,0,13,2,1,63*
COc1ccc(NC(=O)Nc2cccc([N+](=O)[O-])c2)cc1Cl,29,8,27,13,5,74*
Cc1ccc(C)c(Nc2nc3ccccc3n3cnnc23)c1,-31,11,7,3,-4,20
CC(C)(C)[C@@H]1COC(=O)[C@@H](Cc2ccc(F)cc2)CC/C=C\C[C@@H](CC(=O)N(CCO)Cc2ccccc2)C(=O)N1,-23,3,5,9,-9,10
O=C(N=C1SC2CS(=O)(=O)CC2N1c1ccc(F)cc1F)C1CC1 (stereo not given),-11,0,-15,3,-16,25
O=C1c2ccc3c4c(ccc(c24)C(=O)N1CCCCO)C(=O)N(CCCCO)C3=O,.,.,9,4,.,.
CCOn1c(=O)c(-c2ccc(Cl)cc2)[n+]([O-])c2ccccc21,-21,0,-9,2,-4,22
Cc1cc(C)nc(SSc2nc(C)cc(C)n2)n1,2,0,26,46*,-8,8
COc1ccc(C(=O)NNC(=O)C23CC4CC(CC(C4)C2)C3)cc1OC,-29,0,-2,0,-7,4
O=C(N/N=C/c1ccc([N+](=O)[O-])o1)C(O)c1ccccc1 (stereo not given),-3,2,-11,3,-7,36*
CCOc1ccc(-c2ccc(/C=C3/C(=N)N4C=CSC4=NC3=O)o2)c([N+](=O)[O-])c1,-6,.,5,5,-11,8
Cc1ccc(-c2csc(NC(=O)C3=NN(c4ccccc4)C(=O)CC3)n2)cc1,-5,8,52*,12,20,25
CC1CCCC(C)N1C(=O)COC(=O)Cc1c[nH]c2ccccc12 (stereo not given),-7,2,-4,3,-11,19
O=C(NCC1CCN(C(=O)C(=O)c2cccs2)CC1)c1ccc2ccccc2c1,.,.,7,4,.,.
